For one experiment, the system named is EoL-1 cells. As to the kind of experiment: cAMP accumulation. The note with it: from combined Fig. 5F and Fig. 5H. It counts as cell-based, human.
Another experiment deals with GPR114. As to the kind of experiment: CRE-Luc assay, GPR114 overexpressed in HEK293T cells. It counts as cell-based, human. Summed up:
(§1)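 HEK293T cells plated in DMEM + 10% FBS 24 h before polyethylenimine co-transfection with receptor in pcDNA3.1, rat insulin II promoter CRE-firefly luciferase, and phRLuc-N1 Renilla control. Cells were reseeded at 80,000/well 6 h later, serum-starved 4 h at 36 h, then given synthetic peptide in DMSO for 4 h. Firefly luminescence (Steady-Glo) was normalised to RLuc (3 μM coelenterazine h). Mean ± SD, ≥3 independent experiments.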

A further experiment deals with GPR64. Kind of experiment: CRE-Luc assay, GPR64 overexpressed in HEK293T cells. It is filed as cell-based, human. Summed up:
as §1

Experiment [1] has as its system GPR114-A230M (CTF-only, compromised TA). As to the kind of experiment: CRE-luciferase reporter assay, GPR114-A230M. It is filed as cell-based, human. The conditions noted are these: HEK293T, thrombin 4 h, FLuc/RLuc ratio, Fig. 4C. (In general: Reporter assays use an easily measured gene product as a stand-in for the process of interest.)
The next experiment has as its system PAR1-GPR56 fusion / G13. Kind of experiment: G13 GTPγS binding kinetics, PAR1-GPR56 fusion Sf9 membranes. It is filed as biochemical, human. The conditions noted are these: Fig. S1A.

As for TYFAVLM [P7 GPR114-AP], the “target specificity of cAMP stimulation in EoL-1 cells (conclusion)” value with EoL-1 cells is given as “promiscuously stimulates cAMP accumulation via a yet to be determined GPCR”. For the same substance, the “activation in CRE-Luc assay” value is “did not activate GPR114 nor GPR64” in the experiment on GPR114 (GPR114, Fig. 5H, as summarised in Discussion) and “did not activate GPR114 nor GPR64” in the experiment on GPR64 (GPR64, Fig. 5H, as summarised in Discussion). Also, the “CRE-Luc activity (stimulation)” value with GPR114 (TA-compromised (ΔTA) 7TM version of GPR114, Fig. 5H) was “did not stimulate cAMP production in any condition”; in the experiment on GPR114 (full length GPR114, Fig. 5H), “did not stimulate cAMP production in any condition”; with GPR64 (TA-compromised (ΔTA) 7TM version of GPR64, Fig. 5H) it was “did not stimulate cAMP production in any condition”; in the experiment with GPR64 (full length GPR64, Fig. 5H), “did not stimulate cAMP production in any condition”.
Regarding Thrombin, the “thrombin-dependent CRE-luciferase activation” value in experiment [1] was “not stimulated by thrombin”. The “thrombin-dependent activation of purified G13” value in the experiment on PAR1-GPR56 fusion / G13 was “strong thrombin-dependent activation of purified G13”.

Values taken from paper PMC10622838 (The Journal of Biological Chemistry, 2023).
